Experimental findings from ChEMBL document CHEMBL1124266, “Stereoelectronic factors influencing the biological activity and DNA interaction of synthetic antitumor agents modeled on CC-1065” (J Med Chem, 1988) are described below.

Each structure is given as a SMILES string. Calls of active or inactive are those of the source. No cut-off for these calls is given here.

A short description of data set [1]: Pseudo-first order rate constant at pH 3 followed spectrophotometrically; Stable. The format is ADME.
In the next data set the test system is Nucleic Acid. Description: Induced circular dichroism (ICD), expressed as molar ellipticity, in the presence of calf-thymus DNA. In kind it is functional. The following applies: Bos taurus. The method, boiled down: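 Drug stock (1–4 mg/mL in DMA, DMF or DMSO) injected into calf-thymus DNA (11 × 10⁻⁵ M) in 0.01 M phosphate buffer pH 7.2. Final drug 0.85 × 10⁻⁵ M, base-to-drug ratio 13. Stood 24 h at room temperature before CD spectrum. Value is molar ellipticity at long-wavelength maximum, ca. 350 nm.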

The next data set deals with L1210. As to the kind of experiment: In vitro concentration required to inhibit 50% growth of murine L1210 leukemia cells. The following applies: Mus musculus, read-out: ID50 (the source's name). The format is functional. The method in brief:
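Mouse L1210 leukemia cells in RPMI 1634 with 5% fetal calf serum, 0.075% sodium bicarbonate, penicillin 0.1 mg/mL and streptomycin 50 μg/mL. Drug aliquots added to tubes, then cells at approximately 5 × 10³ cells/mL. Incubation 37 °C for 3 days; cell number by Coulter counter. ID₅₀ = nM concentration giving 50% growth inhibition.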

The test system of data set [2] is P388. Description: In vivo % increase in life span of treated animals (OD) over that of control mice bearing tumor, determined against P388 leukemia cells; NA=no activity(<20% ILS). The format is functional, organism-based. Particulars: Mus musculus. The method in brief: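 P388 leukemia kept by serial passage in female DBA/2 mice. Male BDF1 mice were given 10^6 cells ip on day 0. Drug was given ip on days 1, 5 and 9 in 2% DMA/10% Emulphor 620-P/water, with six mice per group. Optimum dose was in mg/kg per day. %ILS came from the median day of death versus untreated tumor-bearing controls. Mice alive at 30 days were counted as cured.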

Data set [3] concerns P388. Description: In vivo optimum dose given on days 1, 5, and 9 to mice implanted intraperitoneally with P388 leukemia cells. The format is functional, Mus musculus. The method in brief: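 P388 cells (10⁶/mouse) implanted ip into male BDF1 mice on day 0. Dosing ip on days 1, 5 and 9 in 2% DMA/10% Emulphor 620-P/water vehicle. Six mice per group. Optimum dose given in mg/kg per day, judged by increase in median life span.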

Data set [4] can be described thus: Lipophilic/hydrophilic partitioning (RP-TLC). The format is ADME. Particulars: 2:1 DMF-saline. The method in brief:
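Reverse-phase TLC developed in 2:1 DMF–saline (0.9% NaCl). Plates scanned at 350 nm. R_f values averaged from two to four determinations.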

Regarding `Cc1c[nH]c2c1C13CC1CN=C3C=C2O` (stereo unspecified), the k result in data set [1] is “Stable”. Besides, in the data set on Nucleic Acid, the ICD came out at 0. The IC50 in the data set with L1210 was determined as 0.9 µM. Also, the ILS result with P388 [2] was “inactive”. In addition, the OD in the data set on P388 [3] was 10 mg/kg/day. Also, in data set [4], the Rf is listed as 0.87.
